The list is not random: actives were taken first. Their share in the collection is about 2.1%.
PP1 inh: blocks human PP1-alpha phosphatase, a PP5 counter-screen; purified PP1alpha, OMFP fluorescence; 320,000 compounds, 0.9% hits; AID 2235; inhibition, % at 6.7 µM;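 active = inhibition above the mean inhibition of all tested compounds plus 3 SD, computed separately for each screening campaign, cut at about 15% in these data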
Apaf-1 inh: blocks human Apaf-1 apoptosome activity. reconstituted apoptosome caspase-3 activity, DEVD-Rh110 fluorescence. inhibition, % at 20 µM. 330,000 compounds, 0.71% hits. AID 489030. O14727; active = inhibition of at least 40% at 20 µM
Target sequence (O14727 whole entry, looked up): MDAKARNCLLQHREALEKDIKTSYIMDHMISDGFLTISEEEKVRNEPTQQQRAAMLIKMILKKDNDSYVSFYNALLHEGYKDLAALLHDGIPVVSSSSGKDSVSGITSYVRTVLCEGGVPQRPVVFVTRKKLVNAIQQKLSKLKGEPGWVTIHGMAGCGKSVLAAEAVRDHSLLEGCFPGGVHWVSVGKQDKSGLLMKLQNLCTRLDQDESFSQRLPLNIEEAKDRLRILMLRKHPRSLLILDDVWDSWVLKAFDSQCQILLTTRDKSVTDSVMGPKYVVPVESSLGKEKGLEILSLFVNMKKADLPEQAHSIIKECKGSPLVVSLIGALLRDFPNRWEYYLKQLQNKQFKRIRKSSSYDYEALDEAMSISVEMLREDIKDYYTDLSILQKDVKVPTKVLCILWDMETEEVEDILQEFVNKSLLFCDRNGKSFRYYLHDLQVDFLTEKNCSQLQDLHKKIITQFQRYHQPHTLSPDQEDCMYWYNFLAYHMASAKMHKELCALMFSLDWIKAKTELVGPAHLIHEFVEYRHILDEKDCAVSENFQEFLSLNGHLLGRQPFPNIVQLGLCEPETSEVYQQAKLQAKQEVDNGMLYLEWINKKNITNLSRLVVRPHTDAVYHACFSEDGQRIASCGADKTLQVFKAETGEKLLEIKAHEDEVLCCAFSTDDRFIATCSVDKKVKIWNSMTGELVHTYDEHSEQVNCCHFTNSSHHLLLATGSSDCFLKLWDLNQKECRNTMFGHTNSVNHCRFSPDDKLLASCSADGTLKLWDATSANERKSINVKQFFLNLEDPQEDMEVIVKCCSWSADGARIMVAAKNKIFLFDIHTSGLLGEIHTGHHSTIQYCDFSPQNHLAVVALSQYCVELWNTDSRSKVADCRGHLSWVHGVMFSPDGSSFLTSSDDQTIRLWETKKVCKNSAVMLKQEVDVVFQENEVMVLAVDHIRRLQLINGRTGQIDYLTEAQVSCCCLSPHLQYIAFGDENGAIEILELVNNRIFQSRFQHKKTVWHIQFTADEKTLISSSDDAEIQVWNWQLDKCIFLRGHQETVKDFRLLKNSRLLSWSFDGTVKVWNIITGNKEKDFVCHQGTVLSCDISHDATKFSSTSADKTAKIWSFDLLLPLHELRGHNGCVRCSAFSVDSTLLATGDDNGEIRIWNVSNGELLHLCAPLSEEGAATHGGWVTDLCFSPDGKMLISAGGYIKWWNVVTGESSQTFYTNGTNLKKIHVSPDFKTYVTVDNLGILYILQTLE
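Assay system: Apoptosome proteins | Medium: pH 7.5 Hepes buffer with CHAPS, BSA, DTT | Also added: Cytochrome c and DEVD-Rh110 substrate | Times: 30 min plus 50 min, RT | Detection: Rhodamine 110 fluorescence at Ex 480/Em 540 nm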
PP5 primary: inhibitors of human protein phosphatase 5 (PP5); inhibition, % at 6.7 µM; AID 1987; 320,000 compounds, 0.18% hits; purified PP5c, OMFP substrate fluorescence; P53041;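 active = inhibition above the campaign's mean inhibition across all tested compounds plus 3 SD, cut at about 9.5% in these data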
GSTO1 inh: counter-screen for RBBP9 inhibitors: inhibitors of human GSTO1; P78417; recombinant GSTO1, activity-based probe fluorescence polarization; inhibition, % at 5.96 µM; 300,000 compounds, 1.1% hits;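 active = inhibition above the campaign mean inhibition plus 3 SD, cut at about 35% in these data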
TDP2 absorb: TDP2 (human) inhibition, absorbance primary screen. 370,000 compounds, 0.34% hits. recombinant TDP2, T5PNP hydrolysis, p-nitrophenol absorbance 415 nm. inhibition, % at 12.8 µM;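 active = inhibition above the mean of all tested compounds plus 3 SD, set per campaign, cut at about 25% in these data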
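Evaluation: % inhibition relative to enzyme-containing and enzyme-free wells. Material: recombinant human TDP2. Benchmarks: enzyme-free and DMSO wells. Timing: enzyme reaction with compound for 2 h at 37 °C. Compound dosing: 12.8 µM only. Measured by: p-Nitrophenol epi absorbance. Reagent: T5PNP substrate at 5 mM, a TopII-DNA adduct mimic. Replication: single well per compound.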
GSTO1 confirm: confirmation of human GSTO1 inhibitors | recombinant GSTO1, probe fluorescence polarization | 2,400 compounds, 54% hits | inhibition, % at 5.96 µM | shares compounds with GSTO1 inh;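 active = inhibition above the primary screen's cutoff, its mean inhibition plus 3 SD, cut at about 35% in these data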;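 also: loss of polarization as inhibitors block binding of rhodamine sulfonate ester activity probe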
PP5 inh confirm: confirmation of human PP5 phosphatase inhibitors; shares compounds with PP5 primary; Purified PP5, fluorogenic phosphatase substrate, fluorescence; inhibition, % at 6.7 µM; 460 compounds, 22% hits; in the data active = inhibition above about 9.5%
PP1 counter 3x: PP1 phosphatase inhibition, counter-screen for PP5 inhibitors | shares compounds with PP5 primary | PP1 enzyme, fluorescent phosphatase substrate | inhibition, % at 6.7 µM | 460 compounds, 4% hits | AID 2355; in the data active = inhibition above about 16%
Apaf-1 inh conf2: Apaf-1 inhibition, single-dose confirmed. shares compounds with Apaf-1 inh. reconstituted apoptosome, caspase-3 DEVD-Rh110 fluorescence. inhibition, % at 20 µM. 1,800 compounds, 25% hits. AID 504614;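 active = mean inhibition of at least 40% at 20 µM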
Rh110 quench: Rh110 signal interference in Apaf-1 inhibitor counter-screen; shares compounds with Apaf-1 inh; Rh110 fluorescence interference, quenched caspase reaction; activation (fluorescence interference), % at 20 µM; 1,800 tested, under 10 active; AID 504615;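 active = signal rise of 40% or more at 20 µM, treated as a fluorescence artifact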
Fluor interf inh: Apaf-1 inhibitor counter-screen fluorescence artifact; AID 588538; 460 tested, under 10 active; IC50, µM; fluorescence interference counterscreen, Apaf-1 assay format; shares compounds with Apaf-1 inh; call rule not given here
TDP2 inh conf: human TDP2 inhibition, confirmation | 1,100 compounds, 22% hits | inhibition, % at 12.8 µM | recombinant human TDP2, absorbance read-out | AID 743263 | shares compounds with TDP2 absorb; in the data active = inhibition above about 25%
Each line names hits and unclear results; the compound was inactive in the other large screens (follow-up assays come after a bar, where shown).

Cc1ccc2oc(=O)c(/C=C(\O)c3ccccc3)nc2c1	none
CC(C)(C)OC(=O)NCCCC[C@H](NC(=O)c1nc[nH]c1C(=O)NC1CCN(C(=O)OC(C)(C)C)CC1)C(=O)OC(C)(C)C	PP5 primary 11 | PP5 inh confirm inactive | PP1 counter 3x inactive
CC(=O)Nc1ccc(Nc2c3c4c(cccc4n(C)c2=O)C(=O)c2ccccc2-3)cc1	none
CCC(=O)N[C@@H]1C[C@@H]2O[C@@H](CO)CC[C@@H]2O[C@@H]1CCc1ccc(-c2cccc(OC)c2)cc1	none (no result: PP1 inh, Apaf-1 inh, PP5 primary, GSTO1 inh)
Cc1ccc(S(=O)(=O)c2c(N)n(CCCO)c3nc4ccccc4nc23)cc1	GSTO1 inh 60, TDP2 absorb 54 | GSTO1 confirm inactive | TDP2 inh conf inactive
CS(=O)(=O)c1ccc(C(=O)Nc2cccc(-c3nc4ccccc4[nH]3)c2)cc1	none
CC(C)N(C(=O)Nc1ccc2nsnc2c1)C(C)C	Apaf-1 inh 97, GSTO1 inh 98, TDP2 absorb 88 | GSTO1 confirm 77 | Apaf-1 inh conf2 96 | Rh110 quench inactive | Fluor interf inh inactive | TDP2 inh conf 61
CC(=O)N(C1=C(N2CCOCC2)C(=O)c2ccccc2C1=O)c1ccc(C(=O)O)cc1	Apaf-1 inh 59, GSTO1 inh 61, TDP2 absorb 40 | GSTO1 confirm 55 | Apaf-1 inh conf2 55 | Rh110 quench inactive | Fluor interf inh inactive | TDP2 inh conf inactive
COc1ccc(C(=O)N2CCN(c3cccc(Cl)c3)CC2)cc1	none
O=C(O)c1ccccc1-c1ccccc1C(=O)Nc1ccc(F)cc1	none
Cc1c(NC(=S)N/N=C/c2cc([N+](=O)[O-])ccc2O)c(=O)n(-c2ccccc2)n1C	PP5 primary 12.4 | PP5 inh confirm inactive | PP1 counter 3x inactive
Cc1ccc(-c2cc(C(=O)NN=Cc3cc(Br)ccc3O)[nH]n2)cc1C	none (no result: PP1 inh, Apaf-1 inh, PP5 primary, GSTO1 inh)
CCOc1ccc(-n2c(SCC(=O)Nc3cc(C)c(NC(=O)c4ccccc4)cc3OC)nnc2-c2ccncc2)cc1	none (no result: PP1 inh, Apaf-1 inh, PP5 primary, GSTO1 inh)
O=[N+]([O-])c1cccnc1N1CCC(c2cc(-c3cccc(C(F)(F)F)c3)n[nH]2)CC1	PP5 primary 10.4 | PP5 inh confirm inactive | PP1 counter 3x inactive
COc1ccc(S(=O)(=O)N2CCCc3nc(-c4ccccc4)ccc32)cc1	none (no result: PP1 inh, Apaf-1 inh, PP5 primary, GSTO1 inh)
CC1(C)CNc2cc(N)ccc2S1	Apaf-1 inh 50, GSTO1 inh 39, TDP2 absorb 38 | GSTO1 confirm inactive | Apaf-1 inh conf2 70 | Rh110 quench inactive | Fluor interf inh inactive | TDP2 inh conf inactive
O=C(Nc1nccs1)c1cc2sccc2n1Cc1ccc(F)cc1	PP5 primary 10 | PP5 inh confirm inactive | PP1 counter 3x inactive
C[C@@H]1CNCCN1c1ccc(N2CCN(Cc3ccccc3)[C@@H](C)C2)c(C#N)c1	none (no result: PP1 inh, Apaf-1 inh, PP5 primary, GSTO1 inh)
Cc1cc(OCC(=O)c2ccc(Br)cc2)ccc1N1C(=O)CCC1=O	PP5 primary 13 | PP5 inh confirm inactive | PP1 counter 3x inactive
CCCCn1c(NC(=O)c2ccc(Br)o2)c(S(=O)(=O)c2ccccc2)c2nc3ccccc3nc21	Apaf-1 inh 71, GSTO1 inh 58, TDP2 absorb 67 | GSTO1 confirm 67 | Apaf-1 inh conf2 inactive | Rh110 quench inactive | TDP2 inh conf inactive
Cc1cc(C)cc(N(CC(=O)NC2CCC(C)CC2)S(=O)(=O)c2ccc(Cl)s2)c1 (centres undefined)	none (no result: PP1 inh, Apaf-1 inh, PP5 primary, GSTO1 inh)
Cc1cccc(-c2nnc(SCc3cccc4ccccc34)n2-c2ccc(Cl)cc2)c1	none (no result: PP1 inh, Apaf-1 inh, PP5 primary, GSTO1 inh)
Cc1snc(S(=O)(=O)/C(C#N)=N/Nc2ccc(C(F)(F)F)cc2)c1C#N	PP5 primary 10.3 | PP5 inh confirm inactive | PP1 counter 3x inactive
Cc1ccc(S(=O)(=O)Nc2ccc(O)c3ncccc23)cc1	none
CC(C)=CC(=O)N1CCCc2ccccc21	PP5 primary 9.7 | PP5 inh confirm inactive | PP1 counter 3x inactive
Cc1ccc(C(=O)N/N=C/c2ccc(-c3ccc(Br)cc3[N+](=O)[O-])o2)o1	Apaf-1 inh 42, GSTO1 inh 66, TDP2 absorb 27 | GSTO1 confirm inactive | Apaf-1 inh conf2 inactive | Rh110 quench inactive | TDP2 inh conf inactive
CN(C)c1cccc2c(S(=O)(=O)Nc3ccccn3)cccc12	GSTO1 inh 45, TDP2 absorb 56 | GSTO1 confirm inactive | TDP2 inh conf inactive
Cc1ccc(S(=O)(=O)Nc2ccccn2)c(C)c1	none (no result: PP1 inh, Apaf-1 inh, PP5 primary, GSTO1 inh)
C=CCn1c(NC(=O)c2ccccc2Cl)c(C#N)c2nc3ccccc3nc21	Apaf-1 inh 96, PP5 primary 11, GSTO1 inh 79, TDP2 absorb 79 | GSTO1 confirm 62 | PP5 inh confirm 28 | PP1 counter 3x inactive | Apaf-1 inh conf2 60 | Rh110 quench inactive | Fluor interf inh inactive | TDP2 inh conf 45
Clc1cc(Cl)cc(CNC2CCC23CCC(c2ccccc2)CC3)c1 (centres undefined)	none (no result: PP1 inh, Apaf-1 inh, PP5 primary, GSTO1 inh)
Nc1nc(N)c2cc(CNc3ccc(Cl)c(Cl)c3)ccc2n1	none (no result: PP1 inh, Apaf-1 inh, PP5 primary, GSTO1 inh)
COC(=O)[C@]12C[C@H](CC(=O)NCc3cccc(C(F)(F)F)c3)C(=O)N(CCC3=CCCCC3)C1=C[C@H](C(C)C)O[C@@H]2C1CC1	none (no result: PP1 inh, Apaf-1 inh, PP5 primary, GSTO1 inh)
COc1ccc(C(C)C)cc1S(=O)(=O)N1CC(C)OC(C)C1 (centres undefined)	PP5 primary 10 | PP5 inh confirm inactive | PP1 counter 3x inactive
CC(C)[C@@H](C)/C=C/[C@@H](C)[C@H]1CC[C@@H]2[C@]1(C)CCC1[C@]23C=C[C@]2(C[C@@H](O)CC[C@]12C)N(C(=O)Cc1ccccc1)O3 (some centres undefined)	none (no result: PP1 inh, Apaf-1 inh, PP5 primary, GSTO1 inh)
CC(=O)Nc1cc(-c2ccccc2)cn2c(-c3cccc(C(C)=O)c3)cnc12	none (no result: PP1 inh, Apaf-1 inh, PP5 primary, GSTO1 inh)
CC(C)(C)C(=O)N1CCN(c2ccnc3cc(Cl)ccc23)CC1	none
CC(C)(C)OC(=O)NCCCC[C@H](NC(=O)c1nc[nH]c1C(=O)N[C@@H](CCCCNC(=O)OC(C)(C)C)C(=O)OC(C)(C)C)C(=O)OC(C)(C)C	PP5 primary 16 | PP5 inh confirm 11 | PP1 counter 3x inactive
Cc1ccc(NC2=C(N3CCOCC3)C(=O)c3ccccc3C2=O)cc1	Apaf-1 inh 59, PP5 primary 10, GSTO1 inh 48, TDP2 absorb 60 | GSTO1 confirm inactive | PP5 inh confirm 30 | PP1 counter 3x inactive | Apaf-1 inh conf2 81 | Rh110 quench inactive | Fluor interf inh inactive | TDP2 inh conf 51
S=C(Nc1ccc2nsnc2c1)N1CCCCCC1	Apaf-1 inh 93, GSTO1 inh 77, TDP2 absorb 62 | GSTO1 confirm 79 | Apaf-1 inh conf2 inactive | Rh110 quench inactive | TDP2 inh conf 68
CCOC(=O)Cn1c(=O)oc2cc(S(=O)(=O)Nc3cc(OCC)ccc3OCC)ccc21	none
Cc1ccccc1CSc1nnc(-c2ccccn2)n1C	PP5 primary 23 | PP5 inh confirm inactive | PP1 counter 3x inactive
